In data set [1] the test system is Rattus norvegicus. Briefly: Cardiotoxicity in thyroidectomized rat assessed as induction of alpha-MHC hnRNA expression in cardiac myocyte at 5 to 37.5 mg/kg, ip measured after 6 hrs. Format: toxicity, organism-based, Heart. Set-up: dose 5-37.5 mg/kg, route intraperitoneal. The conditions noted are these: in vivo. In outline:
(§1)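 Thyroidectomized rats were dosed intraperitoneally at 5, 20 or 37.5 mg/kg, with 4 rats per group. Vehicle was 4% DMSO, 15% PEG-400 and 81% of 30% HPBCD in phosphate buffer. Cardiac α-MHC hnRNA, in arbitrary units, and plasma concentration were measured 6 h after dosing. Comparators were untreated thyroidectomized rats and euthyroid rats.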

Data set [2] is described as follows: Plasma concentration in thyroidectomized rat at 5 mg/kg, ip measured after 6 hrs. Set-up: dose 5 mg/kg, route intraperitoneal. Format: ADME, organism-based. In outline: as §1
Data set [3] can be described thus: Intrinsic clearance in human hepatocytes assessed per million cells. The format is ADME, cell-based, Hepatocyte. The conditions noted are these: read-out: CLH.
Data set [4] can be described thus: Volume of distribution at steady state in rat at 5 mg/kg, iv. The conditions noted are these: in vivo, read-out: Vdss. Set-up: dose 5 mg/kg, route intravenous. Format: ADME, organism-based. In outline: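 Rats, N = 3, dosed iv at 5 mg/kg in parallel with a 5 mg/kg oral suspension. Pharmacokinetic parameters are mean values with SD.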
A short description of data set [5]: Tmax in rat at 5 mg/kg, po. Set-up: dose 5 mg/kg, route oral. The format is ADME, organism-based. To be noted: in vivo. In outline:
(§2)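 Rat pharmacokinetics after a 5 mg/kg dose given iv, or given orally as a suspension. Values are means with SD from N = 3 rats.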

Data set [6] has as its system Rattus norvegicus. The experiment in a line: Cmax in rat at 5 mg/kg, po. The format is ADME, organism-based. Set-up: dose 5 mg/kg, route oral. The conditions noted are these: in vivo. The gist of the method:
as §2

Data set [7] is described as follows: Oral bioavailability in rat at 5 mg/kg. To be noted: in vivo. The format is ADME, organism-based. In outline: as §2
Data set [8] deals with Mus musculus. Briefly: Toxicity in diet-induced obese C57Bl/6J mouse model assessed as effect on kidney size at 0.3 to 10 mg/kg, po administered daily for 23 days. The conditions noted are these: in vivo. Set-up: dose 0.3-10 mg/kg, route oral. Format: organism-based. In outline:
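C57Bl/6J mice aged six weeks were fed a high fat diet for 34 weeks. Body weight and food intake were monitored. BMD and body composition were assessed on day 22, and laboratory assessments were made at study end.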

Data set [9] relates to Oryctolagus cuniculus. Briefly: Antidyslipidemic activity in hypercholesterolemic rabbit model assessed as reduction in lipid level in coadministered with atorvastatin. Format: functional, organism-based.
For data set [10], the species on record is Mus musculus. The experiment in a line: Antidyslipidemic activity in diet-induced obese C57Bl/6J mouse model assessed as improvement of insulin sensitivity. The format is functional, organism-based.
Data set [11] concerns Homo sapiens. Briefly: Toxicity in healthy human with mildly elevated LDL-C level assessed as effect on vital signs at 5 to 200 mg, po qd for 2 weeks by multiple ascending dose study. The conditions noted are these: in vivo, 336 h. Format: organism-based. In outline:
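Multiple ascending dose study after single ascending dose study. Healthy subjects with LDL-C >110 mg/dL received once daily oral doses of 5 to 200 mg for 2 weeks. Safety and tolerability were assessed, covering QT interval, heart rate, vital signs and liver enzymes.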

Data set [12] has as its system Homo sapiens. The experiment in a line: Toxicity in healthy human with mildly elevated LDL-C level assessed as effect on TSH level at 100 to 200 mg, po qd for 2 weeks. The format is organism-based. To be noted: in vivo, 336 h. In outline: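 Healthy subjects with LDL-C >110 mg/dL received once daily oral doses for 2 weeks in a multiple ascending dose study. Free T3, free T4 and TSH were compared with placebo.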

Data set [13] concerns Homo sapiens. The experiment in a line: Antidyslipidemic activity in healthy human with mildly elevated LDL-C level assessed as reduction in lipids at 80 mg, po qd. Format: functional, organism-based.
A short description of data set [14]: Plasma concentration in thyroidectomized rat at 20 mg/kg, ip measured after 6 hrs. Set-up: dose 20 mg/kg, route intraperitoneal. The format is ADME, organism-based. The gist of the method: as §1
The nature of data set [15]: Solubility of the compound at pH 7.04. The conditions noted are these: buffer.

≈ marks a conversion by molar mass, not a printed value. Calls of active or inactive are those of the source. No cut-off for these calls is given here.

As a reminder, the Tmax is the time at which the peak concentration occurs. A word on the Cmax: it is the highest concentration seen after dosing. Usually bioavailability stands for the share of a dose that reaches the circulation, judged against a reference dose that is usually intravenous. Read a low bioavailability as little systemic uptake. By solubility is commonly meant the dissolved amount per volume that the medium holds. Read a low solubility as a poorly soluble substance. As to `CC(C)c1cc(Oc2c(Cl)cc(-n3nc(C#N)c(=O)[nH]c3=O)cc2Cl)n[nH]c1=O` [RESMETIROM], the Activity entry in [1], in data set [8], in data set [11] and in data set [12] was “Non-toxic” each time. In addition, the concentration at 6 h in data set [2] is 15.4 µM; in [14], 57 µM. Further, in [3], the hepatocyte CLint was found to be 1.04 µL/min/1e6 cells. In data set [4], the Vd amounted to 0.422 L/kg. In addition, the Tmax in data set [5] amounted to 6 h. Moreover, the highest concentration (Cmax) in data set [6] worked out at 1710 ng/mL. In addition, the bioavailability in [7] is 45%. Moreover, the outcome in data set [9], in data set [10] and in data set [13] was Active. Moreover, the solubility in [15] is 1 µM (≈ 0.435 µg/mL).

The values are drawn from ChEMBL document CHEMBL3259553 (J Med Chem, 2014).
